# AP complement: orthogonal test for alternative complement pathway inhibitors. Human serum alternative complement pathway, LPS-coated ELISA, C3 deposition; tested in compound mixtures. inhibition, % at 5 µM. hit rate 0.08% among 62,000. AID 1235;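 active = inhibition above 30% in each of the two pooled mixtures holding the compound, so the lower value exceeds 30%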;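 also: 0% = serum in Mg-EGTA without compound and 100% = EDTA serum blank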
#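 Medium: diluted human serum in Mg2+-EGTA GVB++. Assay system: human serum complement alternative pathway, C3 deposition onto LPS. Also added: Plate-bound LPS. Technique: Anti-C3 ELISA, OD 450 nm. Measure: percent inhibition. Incubation: 1 h at 37 °C. Dosing: 5 µM each compound, pools of ten, 50 µM per pool.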
# M1 agonist: agonists of M1 muscarinic receptor; CHO-M1 cells, Fluo-4 calcium fluorescence, agonist mode; hits give high values; B-score at 10 µM; hit rate 3% among 64,000; AID 626;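 active = fluorescence rise, raw or as B-score row- and column-corrected plate score, outside the 99.7% band of its plate's samples, either direction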
# D1 allo mod: allosteric modulators of human D1 dopamine receptor. P21728. HEK293 D1, CRE-luciferase, dopamine EC30 potentiation; actives deviate in either direction. B-score at 10 µM. hit rate 5.9% among 58,000. AID 641;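 active = luminescence count or its row- and column-corrected plate score outside the 99.7% band of the plate's sample wells, on either side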
# M1 antagonist: antagonists of rat M1 muscarinic receptor; P08482; CHO-M1 cells, Fluo-4 calcium, ACh EC80 antagonist mode; hits give low values; B-score at 10 µM; hit rate 3.4% among 64,000;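 active = calcium fluorescence response, raw or row-and-column corrected B-score, differing from the plate sample mean either way at a set confidence level, mostly lower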
# Target sequence (P08482 whole entry, looked up): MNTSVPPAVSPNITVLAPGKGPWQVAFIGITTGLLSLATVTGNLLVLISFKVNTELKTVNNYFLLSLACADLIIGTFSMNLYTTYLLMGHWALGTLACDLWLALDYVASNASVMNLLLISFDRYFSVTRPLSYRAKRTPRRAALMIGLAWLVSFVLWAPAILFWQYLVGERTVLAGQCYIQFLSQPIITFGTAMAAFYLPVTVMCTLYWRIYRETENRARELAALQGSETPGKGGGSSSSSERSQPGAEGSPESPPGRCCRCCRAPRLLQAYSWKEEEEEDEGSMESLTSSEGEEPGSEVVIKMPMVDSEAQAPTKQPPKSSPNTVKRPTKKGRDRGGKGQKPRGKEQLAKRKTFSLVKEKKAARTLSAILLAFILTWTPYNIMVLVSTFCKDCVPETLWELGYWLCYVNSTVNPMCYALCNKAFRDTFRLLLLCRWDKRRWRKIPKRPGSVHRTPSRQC
# Htt clearance: mutant huntingtin protein clearance. AID 853. hit rate 0.42% among 47,000. inhibition, % at 1.5 µM. HeLa Exon1htt(103Q)mCFP, aggregate imaging; zero = plate's median compound well;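 active = inhibition of aggregate fluorescence above about 70%, also judged a hit by eye on the cell image, limit read from the data, passing the limit was not always enough; inconclusive = no rule stated for this call; inactive = not judged a hit on image review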;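 also: cells exposed to compound for three days before fixation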
# M1 agonist conf: confirmation of rat M1 muscarinic receptor agonists | fluorescence change (max-min) at 10 µM | AID 1488 | hit rate 19% among 1,700 | shares compounds with M1 agonist | CHO-M1 cells, Fluo-4 calcium fluorescence, agonist mode; actives lie on both sides;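 active = fluorescence change differs from the solvent-only DMSO control mean at a set confidence level in both duplicate runs; inconclusive = differs from solvent-only control mean in just one of two runs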;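 also: an EC20 dose of acetylcholine follows compound addition during the same imaging run; raw fluorescence intensity difference in instrument units with no normalization to controls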
# M4 ag counter: activates rat M4 receptor in counter-screen for M1 agonists; fluorescence change (max-min) at 10 µM; shares compounds with M1 agonist; hit rate 9% among 1,700; CHO M4/Gqi5 cells, Fluo-4 calcium fluorescence, agonist mode; actives lie on both sides;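 active = fluorescence change differing from the plate's solvent-only control wells at 99.7% confidence in both duplicates, whether higher or lower; inconclusive = differs from solvent controls in only one of two duplicates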
# The depositor's hits bear a star; ? = inconclusive; / = no result given. A selection: hits, their analogues and other compounds. The true share with any hit is near 9%.
SMILES,AP complement,M1 agonist,D1 allo mod,M1 antagonist,Htt clearance,others
CC(=O)c1sc(NC(=O)C=C(C)C)nc1C,12.5,-2.22*,0.117,-0.166,/,M1 agonist conf=-25.2*;M4 ag counter=-57.7
Cc1sc2ncnc(OCC(=O)N3CCN(S(=O)(=O)c4ccc(Cl)cc4)CC3)c2c1C,0.8,-0.223,5.32,0.216,/,
c1ccc(-c2ccc(-c3nc(-c4ccccn4)no3)cc2)cc1,11.2,0.888,-9.56*,1.12,/,
CCOc1ccc(-c2nnn(CC(=O)Nc3cc(OC)ccc3OC)n2)cc1OCC,4.3,-0.239,1.45,-0.441,/,
O=c1cc(N2CCN(c3ccccc3F)CC2)[nH]c(=O)n1-c1ccc(Br)cc1,13.9,-2.63*,-2.24,0.348,4.2,
COc1ccc(C2CC(=O)C(C=NCCN3CCOCC3)=C(O)C2)cc1 (centres undefined),-4.9,0.7,-0.211,0.146,11.7,
N#CC(C(=O)NCc1ccccc1)c1nc2ccccc2nc1N1CCCC1 (centres undefined),11.9,177*,2.12,-17.3*,/,M1 agonist conf=1394*;M4 ag counter=794*
COc1ccc2nc(N3CCC(O)CC3)c(C#N)cc2c1,15.3,54.8*,1.28,-0.291,-17.1,M1 agonist conf=198*;M4 ag counter=166*
O=C(CN1C(=O)C2(OCCO2)c2ccccc21)c1ccc(Br)cc1,5.2,0.513,0.477,-0.202,/,
C[N+]12CCCCC1C(COC(=O)c1ccc3c(c1)OCO3)CCC2 (centres undefined),/,/,/,/,-34.3,
CCCCn1nc(NC(=O)c2cccs2)c2cc3cc(OC)ccc3nc21,1.9,6.36*,-1.23,0.393,54.8,M1 agonist conf=-23.9;M4 ag counter=-24.5
C=CCn1c(=O)/c(=C/c2ccc(C)o2)s/c1=C(/C#N)C(=O)c1ccccc1,11.4,11.7*,0.75,0.32,/,M1 agonist conf=86*;M4 ag counter=275*
CCCSc1nc(N2CCCC2)c2c(c1C#N)CC(C)(C)OC2,/,-1.23,/,-0.533,/,
CN1CCN(c2ncnc3c2cnn3-c2ccc(Cl)cc2)CC1,0.3,2.87*,-6.24*,-1.07,/,M1 agonist conf=?;M4 ag counter=-52.7
CC(=O)c1sc2nc(=O)c(C)nn2c1C,0.3,-0.336,0.13,0.0583,/,
CC1C/C(=N\NC(=S)NC(C)C)CC(C)(C)C1 (centres undefined),/,/,/,/,-7.6,
CCN1CCN(C(=O)C2CCN(C(=O)c3cc4sccc4n3CC)CC2)CC1,0.4,-0.154,1.13,0.131,/,
CSc1ncccc1C(=O)OCC(=O)NC(=O)NCCC(C)C,-3.2,-0.431,-0.087,-0.321,/,
COc1ccc(C2C(C#N)=C(N)SC(N)=C2C#N)cc1OC,2.0,38.1*,/,-0.216,32.8,M1 agonist conf=-11.4;M4 ag counter=-50.7
COc1cccc(C2C(C(=O)c3sc(C)nc3C)=C(O)C(=O)N2CCN(C)C)c1OC (centres undefined),4.9,0.0313,/,0.093,/,
Cc1ccc2c(CC(=O)Nc3sccc3C(N)=O)coc2c1,9.8,-0.903,-1.12,-0.461,/,
O=C(Nc1cccc(NC(=O)c2ccc(-c3cccc(Br)c3)o2)c1)c1ccco1,4.3,7.81*,-3.37*,-1.79,56.2,M1 agonist conf=?;M4 ag counter=-73.8
CCN(CC)S(=O)(=O)c1ccc2c(c1)nc(SCC(=O)NC1CC1)n2-c1ccccc1OC,2.8,-0.22,0.0944,-0.0569,/,
Cc1ccc(-c2cc(C(=O)N3CCN(c4ncccn4)CC3)c3ccccc3n2)cc1,9.9,8.8*,-0.294,-1.84,16.9,M1 agonist conf=-16.2;M4 ag counter=-111*
COCCOC(=O)C1=C(C)NC(=O)NC1c1cn(-c2ccccc2)nc1-c1cccs1 (centres undefined),9.8,10.6*,/,-2.11*,/,M1 agonist conf=?;M4 ag counter=-37.6
SMILES,AP complement,M1 agonist,D1 allo mod,M1 antagonist,Htt clearance,others
CC1=C(c2ccc(Cl)cc2)[N+](=O)C(C)(C)N1[O-],-10.2,0.803,-0.424,0.353,/,
COc1ccccc1N1CCN(c2cc(=O)n(-c3ccc(Br)cc3)c(=O)[nH]2)CC1,8.8,-0.534,-0.0588,-0.0494,/,
CC1Cc2ccccc2N1C(=O)CN1C(=O)NC(C)(c2ccc3c(c2)OCCO3)C1=O (centres undefined),-1.9,5.62*,0.391,1.43,-14.1,M1 agonist conf=13.7;M4 ag counter=-16.6
O=C1c2ccccc2C(=O)N1CCCOc1ccccc1,13.8,-0.0137,/,-0.0984,-17.8,
COc1ccccc1N1CCN(c2ncnc3nc[nH]c23)CC1,17.3,2.95*,1.5,0.0102,/,M1 agonist conf=?;M4 ag counter=-39.7
CCOC(=O)Cc1csc(NC(=O)CSc2nnc(-n3nc(C)cc3C)c3ccccc23)n1,7.4,4.71*,-0.298,-0.722,26.3,M1 agonist conf=0.183;M4 ag counter=-19.7
CCN=C1SC(CC(=O)Nc2ccc(C(F)(F)F)cc2)C(=O)N1CC (centres undefined),1.3,12.4*,/,-2.95*,-23.9,M1 agonist conf=?;M4 ag counter=-47.9
COC(=O)c1c(NC(=O)Cc2cccs2)sc(C(=O)NC2CCCCC2)c1C,/,/,/,/,-12.5,
CCOC(=O)N1CCC(n2c(SCC(=O)NCc3ccccc3)nc3ccccc3c2=O)CC1,14.9,3.64*,/,-1.03,40.4,M1 agonist conf=-6.29;M4 ag counter=-10.9
Cc1cccc2cc(CN(Cc3ccc(F)cc3)C(=O)N(C)C)c3nnnn3c12,2.9,6.15*,-0.58,-2.05,29.2,M1 agonist conf=?;M4 ag counter=-21.5
Cn1c(=O)c2c(SCC(=O)N3CCCc4ccccc43)nc(C3CC3)nc2n(C)c1=O,5.0,3.83*,-0.775,-2.61*,/,M1 agonist conf=-27.8*;M4 ag counter=?
CCC1CCCCN1S(=O)(=O)c1ccc(S(=O)(=O)N(Cc2cccs2)C2CC2)cc1 (centres undefined),8.6,9.7*,0.0323,-1.9*,34.4,M1 agonist conf=-31.3*;M4 ag counter=-71.9*
N#Cc1cc2c(nc1SC1CCCCC1O)CCCC2 (centres undefined),/,/,/,/,45.4,
O=C(Cn1nnc(-c2ccccc2F)n1)Nc1ccc2c(c1)OCO2,8.3,5.68*,-0.143,-0.0765,22.5,M1 agonist conf=?;M4 ag counter=-62.3
Cc1ccc(C2CC(=O)N(c3ccc(F)cc3)C3=C2C(=O)CCC3)cc1 (centres undefined),/,/,/,/,79.4*,
CCOC(=O)C1=C(C)OC(N)=C(C#N)C1c1cc(OC)c2c(c1)OCO2 (centres undefined),30.7,-0.561,2.76,-0.595,/,
O=C(Nc1ccc2c(c1)OCCO2)C1CCC1,-3.1,-0.225,0.00598,0.251,-24.7,
Cc1cccc2cc3c(N)c(C#N)sc3nc12,6.6,8.56*,0.0738,0.267,?,M1 agonist conf=8.88;M4 ag counter=?
Cc1cccc(-c2c3c(=O)n(C)c(=O)n(C)c3cn2C(C)(C)C)c1,18.4,-0.0704,1.65,-2.34,/,
CCNc1nc(NCC)nc(OCCOC(C)=O)n1,/,/,/,/,-4.5,
CCOc1ccccc1N(CC(=O)N1CCOCC1)S(=O)(=O)c1ccc(SC)cc1,11.6,0.358,1.9,-0.431,46.2,
Cc1cc(-c2ccccc2)n(-c2ccc(C(=O)N3CCN(c4ncccn4)CC3)cc2)n1,7.0,9.15*,/,-1.04,11.1,M1 agonist conf=?;M4 ag counter=?

# Screening results (PubChem BioAssay)
